Each block holds one compound with its values, some of them ahead of it.
How the values were obtained:
[1] = Drug uptake in human PC3 cells xenografted mouse tumor at 3.7 MBq, iv by micro PET imaging in presence of RGD and BBN; assay type: ADME, organism-based, Neoplasm, PC-3; conditions: in vivo
How it was run: (§1)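 PC-3 tumor-bearing mice were co-injected i.v. with 3.7 MBq tracer and a blocking dose of c(RGDyK) (10 mg/kg), Aca-BBN(7–14) (15 mg/kg), or both. A 5-min static microPET scan was taken at 1 h pi (n = 3), and ROI-derived %ID/g was measured on decay-corrected coronal images.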

[2] = Ratio of drug uptake in tumor to blood from human PC3 cells xenografted mouse at 3.7 MBq, iv after 120 mins by micro PET imaging; assay type: ADME, organism-based, PC-3; conditions: tumour, 2 h
How it was run: (§2)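 Tumor/nontumor ratios were calculated from ROI-derived %ID/g on decay-corrected 5-min static microPET scans at 2 h after ~3.7 MBq i.v. tracer in PC-3 xenograft nude mice (n = 4).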

[3] = Drug uptake in human PC3 cells xenografted mouse tumor at 3.7 MBq, iv by micro PET imaging in presence of BBN; assay type: ADME, organism-based, Neoplasm, PC-3; conditions: in vivo; how it was run: as §1
[4] = Ratio of drug uptake in tumor to kidneys from human PC3 cells xenografted mouse at 3.7 MBq, iv after 120 mins by micro PET imaging; assay type: ADME, organism-based, PC-3; conditions: in vivo, 2 h; how it was run: as §2
Liver [5] = experiment: Drug uptake in human PC3 cells xenografted mouse liver at 3.7 MBq, iv after 30 mins by micro PET imaging; assay type: ADME, organism-based, PC-3; conditions: in vivo, 0.5 h
How it was run: (§3)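 PC-3 xenograft nude mice (tumors 100–300 mm³) were given ~3.7 MBq (100 μCi) i.v. by tail vein under isoflurane. Static 5-min scans were taken at 30 min, 1 and 2 h (n = 4), plus a 35-min dynamic scan starting 1 min pi in one mouse. Images were OSEM-reconstructed without attenuation correction. Tumor and organ %ID/g came from ROIs on decay-corrected coronal images, assuming 1 g/mL density.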

[6] = Drug uptake in human PC3 cells xenografted mouse tumor at 3.7 MBq, iv after 5 mins by micro PET imaging; assay type: ADME, organism-based, Neoplasm, PC-3; conditions: in vivo; how it was run: as §3
[7] = Ratio of drug uptake in tumor to liver from human PC3 cells xenografted mouse at 3.7 MBq, iv after 120 mins by micro PET imaging; assay type: ADME, organism-based, PC-3; conditions: in vivo, 2 h; how it was run: as §2
[8] = Drug uptake in human PC3 cells xenografted mouse tumor at 3.7 MBq, iv after 15 mins by micro PET imaging; assay type: ADME, organism-based, Neoplasm, PC-3; conditions: in vivo, 0.25 h; how it was run: as §3
PC-3 [9] = experiment: Inhibition of cellular uptake in human PC3 cells after 60 mins in presence of RGD and BBN; conditions: pc-3, 1 h
[10] = Drug uptake in human PC3 cells xenografted mouse tumor at 3.7 MBq, iv by micro PET imaging in presence of RGD; assay type: ADME, organism-based, Neoplasm, PC-3; conditions: in vivo; how it was run: as §1
PC-3 [11] = experiment: Cellular uptake in human PC3 cells after 120 mins; assay type: ADME, cell-based; conditions: pc-3, 2 h
How it was run: (§4)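 PC-3 cells were seeded at 5×10^5 per well and left overnight, then PBS-rinsed and incubated with ~0.3 μCi/well radiotracer in culture medium at 37 or 4 °C for 15–120 min. Cells were washed with chilled PBS, trypsinized and γ-counted. Uptake is % of added radioactivity; two experiments, triplicate wells.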

Bone = experiment: Biodistribution in human PC3 cells xenografted athymic nude mouse bone at 0.74 MBq, iv after 1 hr; assay type: ADME, organism-based, Bone element, PC-3; conditions: in vivo
How it was run: (§5)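 PC-3 human prostate carcinoma cells were grown in F-12K with 10% FBS, and 5×10^6 cells were injected s.c. into the right front flank of male athymic nude mice. Each mouse received 0.74 MBq (20 μCi) tracer and was sacrificed at 1 h pi. Tissues were wet-weighed and γ-counted against an injectate aliquot. Values are %ID/g normalized to 20 g body mass, mean ± SD, n = 4.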

Kidney = experiment: Biodistribution in human PC3 cells xenografted athymic nude mouse kidney at 0.74 MBq, iv after 1 hr; assay type: ADME, organism-based, PC-3; conditions: in vivo; how it was run: as §5
PC-3 [12] = experiment: Cellular uptake in human PC3 cells after 15 mins; assay type: ADME, cell-based; conditions: pc-3, 0.25 h; how it was run: as §4
PC-3 [13] = experiment: Inhibition of cellular uptake in human PC3 cells after 60 mins in presence of BBN; conditions: pc-3, 1 h
PC-3 [14] = experiment: Inhibition of cellular uptake in human PC3 cells after 60 mins in presence of RGD; conditions: pc-3, 1 h
Liver [15] = experiment: Biodistribution in human PC3 cells xenografted athymic nude mouse liver at 0.74 MBq, iv after 1 hr; assay type: ADME, organism-based, PC-3; conditions: in vivo; how it was run: as §5
Heart = experiment: Biodistribution in human PC3 cells xenografted athymic nude mouse heart at 0.74 MBq, iv after 1 hr; assay type: ADME, organism-based, PC-3; conditions: in vivo; how it was run: as §5
[16] = Ratio of drug uptake in tumor to muscle from human PC3 cells xenografted mouse at 3.7 MBq, iv after 120 mins by micro PET imaging; assay type: ADME, organism-based, PC-3; conditions: in vivo, 2 h; how it was run: as §2
Spleen = experiment: Biodistribution in human PC3 cells xenografted athymic nude mouse spleen at 0.74 MBq, iv after 1 hr; assay type: ADME, organism-based, PC-3; conditions: in vivo; how it was run: as §5
PC-3 [17] = experiment: Cellular uptake in human PC3 cells after 30 mins; assay type: ADME, cell-based; conditions: pc-3, 0.5 h; how it was run: as §4
Muscle tissue = experiment: Biodistribution in human PC3 cells xenografted athymic nude mouse muscle at 0.74 MBq, iv after 1 hr; assay type: ADME, organism-based, PC-3; conditions: in vivo; how it was run: as §5
[18] = Drug uptake in human PC3 cells xenografted mouse tumor at 3.7 MBq, iv after 120 mins by micro PET imaging; assay type: ADME, organism-based, Neoplasm, PC-3; conditions: in vivo, 2 h; how it was run: as §3
[19] = Drug uptake in human PC3 cells xenografted mouse tumor at 3.7 MBq, iv after 30 mins by micro PET imaging; assay type: ADME, organism-based, Neoplasm, PC-3; conditions: in vivo, 0.5 h; how it was run: as §3
[20] = Biodistribution in human PC3 cells xenografted athymic nude mouse tumor at 0.74 MBq, iv after 1 hr; assay type: ADME, organism-based, Neoplasm, PC-3; conditions: in vivo; how it was run: as §5
PC-3 [21] = experiment: Cellular uptake in human PC3 cells after 60 mins; assay type: ADME, cell-based; conditions: pc-3, 1 h; how it was run: as §4
Blood = experiment: Biodistribution in human PC3 cells xenografted athymic nude mouse blood at 0.74 MBq, iv after 1 hr; assay type: ADME, organism-based, PC-3; conditions: in vivo; how it was run: as §5
[22] = Drug uptake in human PC3 cells xenografted mouse tumor at 3.7 MBq, iv after 60 mins by micro PET imaging; assay type: ADME, organism-based, Neoplasm, PC-3; conditions: in vivo, 1 h; how it was run: as §3
[23] = target: Gastrin-releasing peptide receptor (Homo sapiens) (UniProt P30550); experiment: Displacement of [125I][Tyr4]BBN form gastrin-releasing peptide receptor in human PC3 cells
Sequence of Gastrin-releasing peptide receptor (Homo sapiens) (P30550 whole entry, looked up): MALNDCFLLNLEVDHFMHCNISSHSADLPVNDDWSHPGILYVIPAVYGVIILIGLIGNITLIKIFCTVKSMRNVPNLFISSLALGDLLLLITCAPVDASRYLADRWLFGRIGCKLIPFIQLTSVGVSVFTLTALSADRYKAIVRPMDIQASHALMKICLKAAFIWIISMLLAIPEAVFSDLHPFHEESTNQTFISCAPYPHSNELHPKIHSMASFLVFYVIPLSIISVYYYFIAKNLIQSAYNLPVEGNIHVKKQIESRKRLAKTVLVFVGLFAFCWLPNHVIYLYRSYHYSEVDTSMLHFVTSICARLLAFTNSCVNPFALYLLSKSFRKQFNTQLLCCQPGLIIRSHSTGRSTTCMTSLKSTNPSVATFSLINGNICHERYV

- Drug uptake [1]: 0.43 % ID/g
- Ratio [2]: 8.1
- Drug uptake [3]: 1.58 % ID/g
- Ratio [4]: 1.44
- Drug uptake (Liver [5]): 2 % ID/g
- Drug uptake [6]: 3.54 % ID/g
- Ratio [7]: 6.43
- Drug uptake [8]: 4.86 % ID/g
- Inhibition (PC-3 [9]): 91.97%
- Drug uptake [10]: 2.19 % ID/g
- Drug uptake (PC-3 [11]): 6.65%
- Drug uptake (Bone): 2 % ID/g
- Drug uptake (Kidney): 4.87 % ID/g
- Drug uptake (PC-3 [12]): 4.72%
- Inhibition (PC-3 [13]): 83.67%
- Inhibition (PC-3 [14]): 17.55%
- Drug uptake (Liver [15]): 2 % ID/g
- Drug uptake (Heart): 2 % ID/g
- Ratio [16]: 10.54
- Drug uptake (Spleen): 2 % ID/g
- Drug uptake (PC-3 [17]): 5.51%
- Drug uptake (Muscle tissue): 2 % ID/g
- Drug uptake [18]: 2.88 % ID/g
- Drug uptake [19]: 6.35 % ID/g
- Drug uptake [20]: 4 % ID/g
- Drug uptake (PC-3 [21]): 5.87%
- Drug uptake (Blood): 2 % ID/g
- Drug uptake [22]: 4.41 % ID/g
SMILES: CSCC[C@@H](NC(=O)[C@H](CC(C)C)NC(=O)[C@@H](Cc1c[nH]cn1)NC(=O)CNC(=O)[C@H](NC(=O)[C@H](C)NC(=O)[C@@H](Cc1c[nH]c2ccccc12)NC(=O)[C@H](CCC(N)=O)NC(=O)CCCCCNC(=O)CC[C@H](NC(=O)COCCOCCOCCNC(=O)c1ccc([18F])cc1)C(=O)NCCCC[C@H]1NC(=O)[C@@H](CCCNC(=N)N)NC(=O)CNC(=O)[C@@H](CC(=O)O)NC(=O)[C@H](Cc2ccc(O)cc2)NC1=O)C(C)C)C(N)=O

- IC50 [23]: 85.4 nM
SMILES: CSCC[C@H](NC(=O)[C@H](CC(C)C)NC(=O)[C@H](Cc1c[nH]cn1)NC(=O)CNC(=O)[C@@H](NC(=O)[C@H](C)NC(=O)[C@H](Cc1c[nH]c2ccccc12)NC(=O)[C@H](CCC(N)=O)NC(=O)CCCCCNC(=O)CC[C@H](NC(=O)COCCOCCOCCN)C(=O)NCCCC[C@@H]1NC(=O)[C@H](CCCNC(=N)N)NC(=O)CNC(=O)[C@H](CC(=O)O)NC(=O)[C@@H](Cc2ccc(O)cc2)NC1=O)C(C)C)C(N)=O

- IC50 ([23]; pc-3): 73.3 nM
SMILES: CSCC[C@@H](NC(=O)[C@H](CC(C)C)NC(=O)[C@@H](Cc1c[nH]cn1)NC(=O)CNC(=O)[C@H](NC(=O)[C@H](C)NC(=O)[C@@H](Cc1c[nH]c2ccccc12)NC(=O)[C@H](CCC(N)=O)NC(=O)CCCCCNC(=O)CC[C@H](NC(=O)COCCOCCOCCNC(=O)c1ccc(F)cc1)C(=O)NCCCC[C@H]1NC(=O)[C@@H](CCCNC(=N)N)NC(=O)CNC(=O)[C@@H](CC(=O)O)NC(=O)[C@H](Cc2ccc(O)cc2)NC1=O)C(C)C)C(N)=O

— ChEMBL document CHEMBL1139378, “Dual integrin and gastrin-releasing peptide receptor targeted tumor imaging using 18F-labeled PEGylated RGD-bombesin heterodimer 18F-FB-PEG3-Glu-RGD-BBN” (J Med Chem, 2009)
